In brackets after ≈: the same amount, converted by molar mass. Activity calls are given as the source filed them. The rule behind the calls is not given here.
Assays:
Candida albicans [1] = experiment: Antimicrobial activity against Candida albicans SC5314 dissociated biofilms grown on polyvinylchloride catheter surface at cell density of 10^8 cells/ml at 0.25 to 8 ug/ml by XTT assay; assay type: functional, organism-based
Method in brief: (§1)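 1-cm discs of denture acrylic, PVC catheter or silicone elastomer-coated latex catheter, ethylene-oxide sterilised. Seeded with 1 ml of 1 x 10^6 cells/ml, adhesion 90 min at 37°C, washed, grown 48 h at 37°C in RPMI. Biofilm scraped off, set to 1 x 10^3 or 1 x 10^8 cells/ml, exposed to fluconazole, read by XTT at 490 nm.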

Candida albicans [2] = experiment: Antimicrobial activity against Candida albicans SC5314 at planktonic cell density of 10^8 cells/ml after 48 hrs by XTT assay; assay type: functional; details: SC5314, 48 h
Method in brief: (§2)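 YNB-grown yeast (50 mM glucose, room temperature, shaken, to ~2 x 10^8 cells/ml) washed into MOPS-buffered RPMI 1640 with L-glutamine and set to the stated density. Exposed to twofold serial drug dilutions (1,024 to 0.0313 µg/ml) at 37°C, 48 h (caspofungin 24 h), with drug-free controls. Read-out: XTT (0.5 g/liter) plus 1 µM menadione, formazan at 490 nm.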

Candida albicans [3] = experiment: Inhibition of metabolic activity in Candida albicans SC5314 at 32 ug/ml; assay type: functional; set-up: scale not given: the % may be the effect or the level left
Method in brief: (§3)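 SC5314 fluconazole susceptibility tested with or without FK506. Cell suspension, drug and FK506 volumes set to the final concentrations in 200 µl. Incubation at 37°C for 48 h, then metabolic activity by XTT/menadione at 490 nm.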

Candida albicans [4] = experiment: Antimicrobial activity against Cdr1, Cdr2 and Mdr1 deficient Candida albicans DSY1050 at planktonic cell density of 10^3 cells/ml after 48 hrs by XTT assay; assay type: functional; details: DSY1050, 48 h; method in brief: as §2
Candida albicans [5] = experiment: Antimicrobial activity against Cdr1, Cdr2 and Mdr1 deficient Candida albicans DSY1050 dissociated biofilms at cell density of 10^8 cells/ml after 48 hrs by XTT assay; assay type: functional; details: DSY1050, 48 h
Method in brief: (§4)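 Polystyrene-well biofilms (48 h, 37°C) washed, then broken up in 100 µl RPMI by scraping and aspiration. Cells used undiluted (about 2 x 10^8 cells/ml equivalent) or adjusted by A600 against a hemacytometer-calibrated yeast standard curve. Drug exposure at 37°C for 48 h (caspofungin 24 h), then XTT/menadione read at 490 nm.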

Candida albicans [6] = experiment: Antimicrobial activity against Candida albicans FH1 at planktonic cell density of 10^3 cells/ml after 48 hrs by XTT assay; assay type: functional; details: FH1, 48 h; method in brief: as §2
Candida albicans [7] = experiment: Antimicrobial activity against Candida albicans SC5314 dissociated biofilms grown on polyvinylchloride catheter surface at cell density of 10^3 cells/ml at 0.25 to 8 ug/ml by XTT assay; assay type: functional, organism-based; method in brief: as §1
Candida albicans [8] = experiment: Antimicrobial activity against Candida albicans GDH2346 at planktonic cell density of 10^3 cells/ml after 48 hrs by XTT assay; assay type: functional; details: GDH2346, 48 h; method in brief: as §2
Candida albicans [9] = experiment: Antimicrobial activity against Cdr1, Cdr2 and Mdr1 deficient Candida albicans DSY1050 intact biofilms after 48 hrs by XTT assay; assay type: functional; details: DSY1050, 48 h
Method in brief: (§5)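 Biofilm seeded at 1 x 10^6 cells/ml in RPMI in polystyrene microtiter wells and grown 48 h at 37°C in a moist chamber. Washed once and drug added to the same well (twofold dilutions, 1,024 to 0.0313 µg/ml) for 48 h at 37°C (caspofungin 24 h). Read-out: XTT/menadione reduction at 490 nm.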

Candida albicans [10] = experiment: Antimicrobial activity against Chk1 deficient Candida albicans CHK21 intact biofilms after 48 hrs by XTT assay; assay type: functional; details: CHK21, 48 h; method in brief: as §5
Candida albicans [11] = experiment: Antimicrobial activity against fluconazole-resistant Candida albicans FH5 at planktonic cell density of 10^8 cells/ml after 48 hrs by XTT assay; assay type: functional; details: FH5, 48 h; method in brief: as §2
Candida albicans [12] = experiment: Antimicrobial activity against Cdr1, Cdr2 and Mdr1 deficient Candida albicans DSY1050 at planktonic cell density of 10^8 cells/ml after 48 hrs by XTT assay; assay type: functional; details: DSY1050, 48 h; method in brief: as §2
Candida albicans [13] = experiment: Antimicrobial activity against Candida albicans FH1 at planktonic cell density of 10^8 cells/ml after 48 hrs by XTT assay; assay type: functional; details: FH1, 48 h; method in brief: as §2
Candida albicans [14] = experiment: Inhibition of metabolic activity in Candida albicans SC5314 at 32 ug/ml in presence of 2 ug/ml calcineurin pathway inhibitor FK506; assay type: functional; set-up: scale not given: the % may be the effect or the level left; method in brief: as §3
Candida albicans [15] = experiment: Antimicrobial activity against Candida albicans SC5314 intact biofilms after 48 hrs by XTT assay; assay type: functional; details: SC5314, 48 h; method in brief: as §5
Candida albicans [16] = experiment: Antimicrobial activity against Candida albicans SC5314 dissociated biofilms at cell density of 10^8 cells/ml after 48 hrs by XTT assay; assay type: functional; details: SC5314, 48 h; method in brief: as §4
Candida albicans [17] = experiment: Antimicrobial activity against Candida albicans FH1 dissociated biofilms at cell density of 10^8 cells/ml after 48 hrs by XTT assay; assay type: functional; details: FH1, 48 h; method in brief: as §4
Candida albicans [18] = experiment: Antimicrobial activity against Chk1 deficient Candida albicans CHK21 dissociated biofilms at cell density of 10^3 cells/ml after 48 hrs by XTT assay; assay type: functional; details: CHK21, 48 h; method in brief: as §4
Candida albicans [19] = experiment: Antimicrobial activity against Candida albicans GDH2346 dissociated biofilms at cell density of 10^3 cells/ml after 48 hrs by XTT assay; assay type: functional; details: GDH2346, 48 h; method in brief: as §4
Candida albicans [20] = experiment: Antimicrobial activity against Candida albicans FH1 intact biofilms after 48 hrs by XTT assay; assay type: functional; details: FH1, 48 h; method in brief: as §5
Candida albicans [21] = experiment: Antimicrobial activity against Candida albicans FH1 dissociated biofilms at cell density of 10^3 cells/ml after 48 hrs by XTT assay; assay type: functional; details: FH1, 48 h; method in brief: as §4
Candida albicans [22] = experiment: Antimicrobial activity against fluconazole-resistant Candida albicans FH5 intact biofilms after 48 hrs by XTT assay; assay type: functional; details: FH5, 48 h; method in brief: as §5
Candida albicans [23] = experiment: Antimicrobial activity against Candida albicans SC5314 at 512 ug/ml at planktonic cell density of 5 x 10^7 cells/ml after 48 hrs by XTT assay; assay type: functional; details: SC5314, 48 h
Candida albicans [24] = experiment: Antimicrobial activity against Candida albicans SC5314 dissociated biofilms at cell density of 10^3 cells/ml after 48 hrs by XTT assay; assay type: functional; details: SC5314, 48 h; method in brief: as §4
Candida albicans [25] = experiment: Antimicrobial activity against Chk1 deficient Candida albicans CHK21 dissociated biofilms at cell density of 10^8 cells/ml after 48 hrs by XTT assay; assay type: functional; details: CHK21, 48 h; method in brief: as §4
Candida albicans [26] = experiment: Antimicrobial activity against Candida albicans SC5314 at planktonic cell density of 10^3 cells/ml after 48 hrs by XTT assay; assay type: functional; details: SC5314, 48 h; method in brief: as §2
Candida albicans [27] = experiment: Antimicrobial activity against fluconazole-resistant Candida albicans FH5 at planktonic cell density of 10^3 cells/ml after 48 hrs by XTT assay; assay type: functional; details: FH5, 48 h; method in brief: as §2
Candida albicans [28] = experiment: Antimicrobial activity against Candida albicans SC5314 dissociated biofilms grown on silicone-elastomer coated latex surface at cell density of 10^8 cells/ml at 0.25 to 8 ug/ml by XTT assay; assay type: functional, organism-based; method in brief: as §1
Candida albicans [29] = experiment: Antimicrobial activity against Candida albicans GDH2346 at planktonic cell density of 10^8 cells/ml after 48 hrs by XTT assay; assay type: functional; details: GDH2346, 48 h; method in brief: as §2
Candida albicans [30] = experiment: Antimicrobial activity against Candida albicans SC5314 dissociated biofilms grown on polymethylmethacrylate surface at cell density of 10^3 cells/ml at 0.25 to 8 ug/ml by XTT assay; assay type: functional, organism-based; method in brief: as §1
Candida albicans [31] = experiment: Antimicrobial activity against Candida albicans GDH2346 dissociated biofilms at cell density of 10^8 cells/ml after 48 hrs by XTT assay; assay type: functional; details: GDH2346, 48 h; method in brief: as §4

## OC(Cn1cncn1)(Cn1cncn1)c1ccc(F)cc1F [FLUCONAZOLE]
Candida albicans [1]
  Activity: inactive
Candida albicans [2]
  MIC80: > 256 µg/mL
Candida albicans [3]
  Activity: 15%
Candida albicans [4]
  MIC80: 0.25 µg/mL (≈ 0.816 µM)
Candida albicans [5]
  MIC80: > 64 µg/mL
Candida albicans [6]
  MIC80: 4 µg/mL (≈ 13.1 µM)
Candida albicans [7]
  Activity: Active
Candida albicans [8]
  MIC80: 2 µg/mL (≈ 6.53 µM)
Candida albicans [9]
  MIC80: > 64 µg/mL
Candida albicans [10]
  MIC80: > 64 µg/mL
Candida albicans [11]
  MIC80: > 512 µg/mL
Candida albicans [12]
  MIC80: > 64 µg/mL
Candida albicans [13]
  MIC80: > 512 µg/mL
Candida albicans [14]
  Activity: 17%
Candida albicans [15]
  MIC80: > 512 µg/mL
Candida albicans [16]
  MIC80: > 256 µg/mL
Candida albicans [17]
  MIC80: > 512 µg/mL
Candida albicans [18]
  MIC80: 0.125 µg/mL (≈ 0.408 µM)
Candida albicans [19]
  MIC80: 0.25 µg/mL (≈ 0.816 µM)
Candida albicans [20]
  MIC80: > 512 µg/mL
Candida albicans [21]
  MIC80: 2 µg/mL (≈ 6.53 µM)
Candida albicans [22]
  MIC80: > 512 µg/mL
Candida albicans [23]
  inhibition at 512 µg/mL: 40%
Candida albicans [24]
  MIC80: 0.25 µg/mL (≈ 0.816 µM)
Candida albicans [25]
  MIC80: > 64 µg/mL
Candida albicans [26]
  MIC80: 0.5 µg/mL (≈ 1.63 µM)
Candida albicans [27]
  MIC80: 64 µg/mL (≈ 209 µM)
Candida albicans [28]
  Activity: inactive
Candida albicans [29]
  MIC80: > 512 µg/mL
Candida albicans [30]
  Activity: Active
Candida albicans [31]
  MIC80: > 64 µg/mL
